# Key:
# Assay type in all cases: cell-based
# full-length PKCθ Y239A = full-length PKCθ Y239A (Mus musculus, UniProt Q02111, Y239A); assay: Membrane translocation in HEK-293 cells; conditions: 50 nM PMA, 2 h
# full-length PKCθ T243A = full-length PKCθ T243A (Mus musculus, UniProt Q02111, T243A); assay: Membrane translocation in HEK-293 cells; conditions: 50 nM PMA, 2 h
# full-length PKCθ W253G = full-length PKCθ W253G (Mus musculus, UniProt Q02111, W253G); assay: Membrane translocation in HEK-293 cells; conditions: 50 nM PMA, 2 h
# full-length PKCθ L255G = full-length PKCθ L255G (Mus musculus, UniProt Q02111, L255G); assay: Membrane translocation in HEK-293 cells; conditions: 50 nM PMA, 2 h
# full-length PKCθ Q258G = full-length PKCθ Q258G (Mus musculus, UniProt Q02111, Q258G); assay: Membrane translocation in HEK-293 cells; conditions: 50 nM PMA, 2 h
# GFP–PKCθ wild-type = GFP–PKCθ wild-type (Mus musculus, UniProt Q02111); assay: Confocal translocation in living LNCaP cells
# Outline: (§1)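 Mouse full-length PKCθ (wild-type or C1B point mutant) carrying a C-terminal EGFP tag via a GGNSGG spacer, transfected into LNCaP prostate cancer cells. Living cells were exposed to PMA and imaged by confocal microscopy over a time course. Membrane/cytoplasm intensity ratios were quantified from the images; means ± S.E.M., with images typical of three to four independent experiments.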
# GFP–PKCθ Y239A = GFP–PKCθ Y239A (Mus musculus, UniProt Q02111, Y239A); assay: Confocal translocation in living LNCaP cells
# Outline: as §1
# GFP–PKCθ T243A = GFP–PKCθ T243A (Mus musculus, UniProt Q02111, T243A); assay: Confocal translocation in living LNCaP cells
# Outline: as §1
# GFP–PKCθ W253G = GFP–PKCθ W253G (Mus musculus, UniProt Q02111, W253G); assay: Confocal translocation in living LNCaP cells
# Outline: as §1
# GFP–PKCθ L255G = GFP–PKCθ L255G (Mus musculus, UniProt Q02111, L255G); assay: Confocal translocation in living LNCaP cells
# Outline: as §1
# GFP–PKCθ Q258G = GFP–PKCθ Q258G (Mus musculus, UniProt Q02111, Q258G); assay: Confocal translocation in living LNCaP cells
# Outline: as §1
# [1] = 100 nM PMA (second block, r6-r8), 5 min
# [2] = 100 nM PMA (second block, r6-r8), 10 min
# [3] = 100 nM PMA (second block, r6-r8), 20 min
# [4] = 100 nM PMA as printed (first block, r3-r5), 5 min
# [5] = 100 nM PMA as printed (first block, r3-r5), 10 min
# [6] = 100 nM PMA as printed (first block, r3-r5), 20 min
# GFP–PKCθ Y239A, sequence (Q02111 whole entry Y239A): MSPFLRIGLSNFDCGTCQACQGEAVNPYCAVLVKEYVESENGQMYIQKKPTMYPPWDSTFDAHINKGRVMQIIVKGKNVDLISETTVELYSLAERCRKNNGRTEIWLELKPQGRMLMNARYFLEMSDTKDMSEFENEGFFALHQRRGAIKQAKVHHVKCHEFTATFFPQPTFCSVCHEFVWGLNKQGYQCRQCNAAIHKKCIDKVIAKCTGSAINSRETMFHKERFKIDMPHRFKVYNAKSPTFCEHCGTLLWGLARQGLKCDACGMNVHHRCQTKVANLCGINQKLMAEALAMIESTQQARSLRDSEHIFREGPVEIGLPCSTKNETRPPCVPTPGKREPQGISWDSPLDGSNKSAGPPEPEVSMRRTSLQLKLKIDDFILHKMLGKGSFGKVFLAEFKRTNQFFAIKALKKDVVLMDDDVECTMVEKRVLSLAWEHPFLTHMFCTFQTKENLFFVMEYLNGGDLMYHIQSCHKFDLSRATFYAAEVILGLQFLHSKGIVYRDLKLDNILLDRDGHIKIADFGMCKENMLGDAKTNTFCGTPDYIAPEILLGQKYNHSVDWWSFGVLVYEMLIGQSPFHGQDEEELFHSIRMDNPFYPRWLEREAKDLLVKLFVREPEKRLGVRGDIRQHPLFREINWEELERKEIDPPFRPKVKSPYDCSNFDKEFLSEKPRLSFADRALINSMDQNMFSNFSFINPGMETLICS
# GFP–PKCθ W253G, sequence (Q02111 whole entry W253G): as the sequence (Q02111 whole entry Y239A) above, with A239Y, W253G counted along it
# GFP–PKCθ wild-type, sequence (Q02111 whole entry): as the sequence (Q02111 whole entry Y239A) above, with A239Y counted along it
# GFP–PKCθ T243A, sequence (Q02111 whole entry T243A): as the sequence (Q02111 whole entry Y239A) above, with A239Y, T243A counted along it
# GFP–PKCθ L255G, sequence (Q02111 whole entry L255G): as the sequence (Q02111 whole entry Y239A) above, with A239Y, L255G counted along it
# GFP–PKCθ Q258G, sequence (Q02111 whole entry Q258G): as the sequence (Q02111 whole entry Y239A) above, with A239Y, Q258G counted along it
# full-length PKCθ Y239A, sequence (Q02111 whole entry Y239A): as the sequence (Q02111 whole entry Y239A) above
# full-length PKCθ W253G, sequence (Q02111 whole entry W253G): as the sequence (Q02111 whole entry Y239A) above, with A239Y, W253G counted along it
# full-length PKCθ T243A, sequence (Q02111 whole entry T243A): as the sequence (Q02111 whole entry Y239A) above, with A239Y, T243A counted along it
# full-length PKCθ L255G, sequence (Q02111 whole entry L255G): as the sequence (Q02111 whole entry Y239A) above, with A239Y, L255G counted along it
# full-length PKCθ Q258G, sequence (Q02111 whole entry Q258G): as the sequence (Q02111 whole entry Y239A) above, with A239Y, Q258G counted along it
smiles,measurement,setting,value
CCCCCCCCCCCCCC(=O)O[C@@H]1[C@@H](C)[C@@]2(O)[C@@H](C=C(CO)C[C@]3(O)C(=O)C(C)=C[C@@H]23)[C@@H]2C(C)(C)[C@]12OC(C)=O [PMA],reduction in membrane translocation compared with the wild-type,full-length PKCθ Y239A,17.1%
same,reduction in membrane translocation compared with the wild-type,full-length PKCθ T243A,12.5%
same,reduction in membrane translocation compared with the wild-type,full-length PKCθ W253G,14.8%
same,reduction in membrane translocation compared with the wild-type,full-length PKCθ L255G,19.4%
same,reduction in membrane translocation compared with the wild-type,full-length PKCθ Q258G,21.6%
same,"Membrane/cytoplasmic intensity ratio, PKCθ WT","GFP–PKCθ wild-type; 10 nM PMA, 5 min",1.0 ± 0.1
same,"Membrane/cytoplasmic intensity ratio, PKCθ WT","GFP–PKCθ wild-type; 10 nM PMA, 10 min",1.0 ± 0.1
same,"Membrane/cytoplasmic intensity ratio, PKCθ WT","GFP–PKCθ wild-type; 10 nM PMA, 20 min",1.2 ± 0.4
same,time to marked translocation to the plasma membrane,GFP–PKCθ wild-type; 100 nM PMA,≤ 2 min
same,"Membrane/cytoplasmic intensity ratio, PKCθ WT",GFP–PKCθ wild-type; [1],8.1 ± 1.2
same,"Membrane/cytoplasmic intensity ratio, PKCθ WT",GFP–PKCθ wild-type; [2],6.5 ± 0.7
same,"Membrane/cytoplasmic intensity ratio, PKCθ WT",GFP–PKCθ wild-type; [3],5.4 ± 0.5
same,"Membrane/cytoplasmic intensity ratio, PKCθ WT",GFP–PKCθ wild-type; [4],14.5 ± 2.2
same,"Membrane/cytoplasmic intensity ratio, PKCθ WT",GFP–PKCθ wild-type; [5],11.3 ± 2.1
same,"Membrane/cytoplasmic intensity ratio, PKCθ WT",GFP–PKCθ wild-type; [6],12.1 ± 2.2
same,"Membrane/cytoplasmic intensity ratio, PKCθ Y239A","GFP–PKCθ Y239A; 10 nM PMA, 5 min",1.1 ± 0.0
same,"Membrane/cytoplasmic intensity ratio, PKCθ Y239A","GFP–PKCθ Y239A; 10 nM PMA, 10 min",1.1 ± 0.1
same,"Membrane/cytoplasmic intensity ratio, PKCθ Y239A","GFP–PKCθ Y239A; 10 nM PMA, 20 min",1.0 ± 0.0
same,"Membrane/cytoplasmic intensity ratio, PKCθ Y239A",GFP–PKCθ Y239A; [1],1.7 ± 0.4
same,"Membrane/cytoplasmic intensity ratio, PKCθ Y239A",GFP–PKCθ Y239A; [2],2.3 ± 0.8
same,"Membrane/cytoplasmic intensity ratio, PKCθ Y239A",GFP–PKCθ Y239A; [3],2.3 ± 0.5
same,"Membrane/cytoplasmic intensity ratio, PKCθ Y239A",GFP–PKCθ Y239A; [4],3.8 ± 1.8
same,"Membrane/cytoplasmic intensity ratio, PKCθ Y239A",GFP–PKCθ Y239A; [5],4.2 ± 1.6
same,"Membrane/cytoplasmic intensity ratio, PKCθ Y239A",GFP–PKCθ Y239A; [6],5 ± 0.4
same,"Membrane/cytoplasmic intensity ratio, PKCθ T243A","GFP–PKCθ T243A; 10 nM PMA, 5 min",1.0 ± 0.0
same,"Membrane/cytoplasmic intensity ratio, PKCθ T243A","GFP–PKCθ T243A; 10 nM PMA, 10 min",1.3 ± 0.2
same,"Membrane/cytoplasmic intensity ratio, PKCθ T243A","GFP–PKCθ T243A; 10 nM PMA, 20 min",1.7 ± 0.1
same,time by which translocation was largely complete,GFP–PKCθ T243A; 100 nM PMA,≤ 5 min
same,"Membrane/cytoplasmic intensity ratio, PKCθ T243A",GFP–PKCθ T243A; [1],3.6 ± 1.1
same,"Membrane/cytoplasmic intensity ratio, PKCθ T243A",GFP–PKCθ T243A; [2],3.7 ± 0.8
same,"Membrane/cytoplasmic intensity ratio, PKCθ T243A",GFP–PKCθ T243A; [3],3.1 ± 0.6
same,"Membrane/cytoplasmic intensity ratio, PKCθ T243A",GFP–PKCθ T243A; [4],10.3 ± 1.9
same,"Membrane/cytoplasmic intensity ratio, PKCθ T243A",GFP–PKCθ T243A; [5],9.9 ± 1.5
same,"Membrane/cytoplasmic intensity ratio, PKCθ T243A",GFP–PKCθ T243A; [6],7.4 ± 1.5
same,"Membrane/cytoplasmic intensity ratio, PKCθ W253G","GFP–PKCθ W253G; 10 nM PMA, 5 min",1.0 ± 0.1
same,"Membrane/cytoplasmic intensity ratio, PKCθ W253G","GFP–PKCθ W253G; 10 nM PMA, 10 min",1.1 ± 0.1
same,"Membrane/cytoplasmic intensity ratio, PKCθ W253G","GFP–PKCθ W253G; 10 nM PMA, 20 min",1.2 ± 0.2
same,"Membrane/cytoplasmic intensity ratio, PKCθ W253G",GFP–PKCθ W253G; [1],1.9 ± 0.4
same,"Membrane/cytoplasmic intensity ratio, PKCθ W253G",GFP–PKCθ W253G; [2],3.0 ± 0.7
same,"Membrane/cytoplasmic intensity ratio, PKCθ W253G",GFP–PKCθ W253G; [3],2.6 ± 0.6
same,"Membrane/cytoplasmic intensity ratio, PKCθ W253G",GFP–PKCθ W253G; [4],11.4 ± 3.6
same,"Membrane/cytoplasmic intensity ratio, PKCθ W253G",GFP–PKCθ W253G; [5],12.7 ± 3.9
same,"Membrane/cytoplasmic intensity ratio, PKCθ W253G",GFP–PKCθ W253G; [6],13.2 ± 5.0
same,"Membrane/cytoplasmic intensity ratio, PKCθ L255G","GFP–PKCθ L255G; 10 nM PMA, 5 min",1.1 ± 0.1
same,"Membrane/cytoplasmic intensity ratio, PKCθ L255G","GFP–PKCθ L255G; 10 nM PMA, 10 min",1.1 ± 0.1
same,"Membrane/cytoplasmic intensity ratio, PKCθ L255G","GFP–PKCθ L255G; 10 nM PMA, 20 min",1.1 ± 0.0
same,"Membrane/cytoplasmic intensity ratio, PKCθ L255G",GFP–PKCθ L255G; [1],1.3 ± 0.1
same,"Membrane/cytoplasmic intensity ratio, PKCθ L255G",GFP–PKCθ L255G; [2],1.6 ± 0.2
same,"Membrane/cytoplasmic intensity ratio, PKCθ L255G",GFP–PKCθ L255G; [3],2.3 ± 0.4
same,"Membrane/cytoplasmic intensity ratio, PKCθ L255G",GFP–PKCθ L255G; [4],4.8 ± 1.5
same,"Membrane/cytoplasmic intensity ratio, PKCθ L255G",GFP–PKCθ L255G; [5],6.0 ± 1.2
same,"Membrane/cytoplasmic intensity ratio, PKCθ L255G",GFP–PKCθ L255G; [6],7.2 ± 1.9
same,"Membrane/cytoplasmic intensity ratio, PKCθ Q258G","GFP–PKCθ Q258G; 10 nM PMA, 5 min",1.2 ± 0.1
same,"Membrane/cytoplasmic intensity ratio, PKCθ Q258G","GFP–PKCθ Q258G; 10 nM PMA, 10 min",1.1 ± 0.1
same,"Membrane/cytoplasmic intensity ratio, PKCθ Q258G","GFP–PKCθ Q258G; 10 nM PMA, 20 min",1.1 ± 0.0
same,"Membrane/cytoplasmic intensity ratio, PKCθ Q258G",GFP–PKCθ Q258G; [1],1.0 ± 0.0
same,"Membrane/cytoplasmic intensity ratio, PKCθ Q258G",GFP–PKCθ Q258G; [2],1.1 ± 0.0
same,"Membrane/cytoplasmic intensity ratio, PKCθ Q258G",GFP–PKCθ Q258G; [3],1.1 ± 0.0
same,"Membrane/cytoplasmic intensity ratio, PKCθ Q258G",GFP–PKCθ Q258G; [4],1.2 ± 0.1
same,"Membrane/cytoplasmic intensity ratio, PKCθ Q258G",GFP–PKCθ Q258G; [5],2.0 ± 0.3
same,"Membrane/cytoplasmic intensity ratio, PKCθ Q258G",GFP–PKCθ Q258G; [6],2.1 ± 0.4
same,plasma membrane translocation response,"GFP–PKCθ Q258G; 100 nM PMA, by 20 min",little response
same,plasma membrane translocation response,"GFP–PKCθ Q258G; 1000 nM PMA, later times",partial translocation

# — publication PMC6988732 (The Biochemical journal, 2013)
